Source: PubChem BioAssay
GASC1 inh: inhibitors of GASC-1 (KDM4C) histone demethylase, primary screen, biochemical, single concentration HTS. AID 720574, 2013. GST-KDM4C 2-372, H3K9me3 peptide, LANCE TR-FRET. Lysine-specific demethylase 4C (Homo sapiens), Q9H3R0. inhibition, % at 12.5 µM. 96,000 compounds, 0.15% hits;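 active = mean replicate inhibition above about 25%, with at least 55% of replicates also reaching it, limit read from the data, passing the limit was not always enough; inconclusive = only one of those two conditions met; inactive = neither condition met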
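Material: GST-tagged GASC-1 (JMJD2C) catalytic fragment, aa 2-372 / Quantity: enzyme final amount 10 nM / Medium: HEPES buffer, pH 7.5, plus ascorbate / Doses: one test concentration per compound / Incubation: 30 min reaction, 60 min detection, RT / Measured by: LANCE TR-FRET / Read-out: inhibition from TR-FRET ratio decrease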
Pf Dd2 inh: P. falciparum Dd2 growth inhibitors, primary screen, SYBR Green fluorescence, single dose replicates | 72 h; hits give low values | activity change, % at 10 µM | 94,000 compounds, 2.3% hits; in the data active = activity change below about -80%; inconclusive = no clear call, values can overlap the other calls
T cruzi growth-1: T. cruzi intracellular proliferation inhibitors, primary screen, cell-based, beta-gal Tulahuen parasites, NIH3T3 host, luminescence. T. cruzi beta-gal in NIH3T3, GalScreen luminescence, 90 h. inhibition, % at 8.34 µM. 77,000 compounds, 5.9% hits. AID 624255, 2012;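 active = mean inhibition above about 93%, with at least 55% of replicates each passing it, limit read from the data, passing the limit was not always enough; inconclusive = only one of those two conditions holds; inactive = neither condition holds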
IDH1 R132H inh: inhibitors of IDH1 R132H reductase, primary screen, biochemical, plate reader, single point | inhibition, % at 10 µM | 70,000 compounds, 0.18% hits | diaphorase/resazurin fluorescence, 60 min | Isocitrate dehydrogenase [NADP] cytoplasmic (Homo sapiens), O75874; in the data active = inhibition above about 34%; inconclusive = no clear call, values can overlap the other calls; inactive = below about 11%;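 also: 0% = DMSO and 100% = no enzyme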
Target sequence (O75874 whole entry R132H): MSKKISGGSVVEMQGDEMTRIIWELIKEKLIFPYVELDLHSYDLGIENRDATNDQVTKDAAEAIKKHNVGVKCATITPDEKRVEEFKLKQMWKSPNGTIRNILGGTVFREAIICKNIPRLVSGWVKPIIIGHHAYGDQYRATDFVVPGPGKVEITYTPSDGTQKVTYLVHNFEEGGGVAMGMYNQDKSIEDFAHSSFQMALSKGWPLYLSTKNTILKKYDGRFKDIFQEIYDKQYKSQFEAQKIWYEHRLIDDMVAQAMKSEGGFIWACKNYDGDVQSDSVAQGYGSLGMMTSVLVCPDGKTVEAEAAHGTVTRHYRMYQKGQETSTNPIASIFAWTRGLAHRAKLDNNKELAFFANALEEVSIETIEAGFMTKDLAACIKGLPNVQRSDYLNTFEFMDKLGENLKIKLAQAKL
T cruzi growth-2: T. cruzi intracellular proliferation inhibitors, confirmation, cell-based, NIH3T3 host, beta-gal parasite, luminescence, cherry-pick; shares compounds with T cruzi growth-1; T. cruzi beta-gal in NIH3T3, GalScreen luminescence, 90 h; inhibition, % at 8.35 µM; 5,600 compounds, 72% hits;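 active = mean replicate inhibition above about 95% and at least 55% of replicates individually reaching it, limit read from the data; inconclusive = only one of the two criteria is met; inactive = neither criterion is met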
T cruzi growth-3: inhibitors of intracellular T. cruzi replication, confirmation, NIH3T3 host cells, beta-gal parasites, cherry-pick, set 2. inhibition, % at 2.09 µM. T. cruzi beta-gal in NIH3T3, GalScreen luminescence, 90 h. 5,600 compounds, 21% hits. shares compounds with T cruzi growth-1;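 active = mean inhibition above about 95%, with at least 55% of replicates also reaching it, limit read from the data; inconclusive = meets just one of the two conditions; inactive = meets neither condition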;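 also: plate controls were neutral control median for no effect and positive control median for full effect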
NIH3T3 tox: cytotoxicity in mouse NIH/3T3 fibroblasts, confirmation, cytotoxicity control for T. cruzi proliferation inhibitor project, cell-based, cherry-pick, single point; shares compounds with T cruzi growth-1; NIH/3T3 viability, CellTiter-Glo ATP luminescence, 90 h; cytotoxicity (signal decrease), % at 8.35 µM; 5,600 compounds, 14% hits; AID 651742, 2012;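 active = mean signal decrease across replicates above about 35% based on untreated-well scatter, with enough replicates individually passing, limit read from the data; inconclusive = no rule stated though some were filed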;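 also: 0% = median of neutral control wells and 100% = median of positive control wells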
3T3 cytotox 2: NIH/3T3 fibroblast cytotoxicity, confirmation, cytotoxicity control, cell-based, cherry-pick, single point, set 2; shares compounds with T cruzi growth-1; NIH/3T3 viability, CellTiter-Glo ATP luminescence, 90 h; inhibition, % at 24.9 µM; 5,600 compounds, 56% hits;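 active = mean loss of cell viability signal at or above a set limit, and enough replicates individually reaching it; inconclusive = meets only the mean limit or only the replicate share; inactive = meets neither condition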;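 also: 0% = median of neutral control wells and 100% = median of positive control wells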
The depositor's hits bear a star; ? = inconclusive; nt = not tested or not shown. Compounds with a hit are over-represented: about 5.9% of the library has one in this group of screens.

SMILES	GASC1 inh	Pf Dd2 inh	T cruzi growth-1	IDH1 R132H inh	T cruzi growth-2	T cruzi growth-3	NIH3T3 tox	3T3 cytotox 2
Cc1cccc(S(=O)(=O)N2C[C@H](O)COC[C@H]3O[C@H](CC(=O)Nc4ccc(-c5ccccc5)cc4)CC[C@@H]32)c1	0	-22	?	nt	104*	74	23	99*
C[C@H](CO)N1C[C@H](C)[C@H](CN(C)S(C)(=O)=O)Oc2cc(-c3ccccc3)ccc2S1(=O)=O	-3	-8	24	1	nt	nt	nt	nt
O=S(=O)(c1ccccc1F)N1CCCCN2[C@H](CO)[C@@H](c3ccc(-c4ccncc4)cc3)[C@H]2C1	0	11	85	nt	nt	nt	nt	nt
C[C@@H]1CCCCO[C@H](CN(C)Cc2ccc3c(c2)OCO3)[C@H](C)CN([C@@H](C)CO)C(=O)c2cc(NC(=O)c3ccncc3)ccc2O1	1	6	112*	0	15	5	-4	-38
C[C@@H]1CCCCO[C@@H](CN(C)C)[C@@H](C)CN([C@H](C)CO)C(=O)c2cc(NC(=O)CCCCCC(=O)Nc3ccccc3N)ccc2O1	8	25	nt	nt	nt	nt	nt	nt
COc1cc(C2c3cc(O[C@@H]4O[C@H](CO)[C@@H](O)[C@H](O)[C@H]4O)c(OC)cc3CC(CO)C2CO)ccc1O (stereo partly specified)	nt	nt	nt	0	nt	nt	nt	nt
CC(C)(C)NS(=O)(=O)c1ccc(OCC(=O)Nc2ccc(F)c(Cl)c2)cc1	nt	nt	nt	0	nt	nt	nt	nt
C[C@H]1CCCCO[C@@H](CN(C)C(=O)Nc2ccc(C(F)(F)F)cc2)[C@@H](C)CN([C@@H](C)CO)C(=O)c2cc(NC(=O)Nc3ccc4c(c3)OCO4)ccc2O1	-2	-8	121*	nt	105*	109*	-5	4
O=C(c1ccccc1F)N1CC[C@H]2[C@H](CO)Nc3ccc(C#Cc4ccccc4)cc3[C@H]21	-1	-39	108*	nt	111*	81	20	?
N#C[C@@H]1[C@@H](c2ccc(C3=CCCC3)cc2)[C@@H](CO)N1c1nc(-c2ccccc2)cs1	-3	6	108*	nt	96*	40	6	13
Cc1nn(C(=O)Cn2cc([N+](=O)[O-])cn2)c(C)c1Br	nt	nt	nt	0	nt	nt	nt	nt
N#C[C@H]1[C@H](c2ccc(C#Cc3ccccc3F)cc2)[C@H](CO)N1C(=O)C1CC1	-2	-9	50	nt	nt	nt	nt	nt
CN1C(=O)c2cc(NC(=O)c3cnccn3)ccc2OC[C@H]2O[C@@H](CC(=O)N[C@@H]3CCN(Cc4ccccc4)C3)CC[C@H]21	2	-14	107*	nt	97*	88	-27	-20
CCOC(=O)c1ccc(NC(=O)CSc2nc3sc4c(c3c(=O)n2C)CCCC4)cc1	nt	nt	nt	0	nt	nt	nt	nt
C[C@H]1[C@H](C)CC[C@]2(C(=O)O[C@@H]3O[C@H](COC4O[C@H](CO)[C@@H](OC5O[C@@H](C)[C@H](O)[C@@H](O)[C@H]5O)[C@H](O)[C@H]4O)[C@@H](O)[C@H](O)[C@H]3O)CC[C@]3(C)C(=CC[C@@H]4[C@@]5(C)C[C@@H](O)[C@H](O)[C@@](C)(CO)C5CC[C@]43C)[C@H]12 (stereo partly specified)	nt	nt	nt	1	nt	nt	nt	nt
O=C(C1CCC1)N1CCCCN2[C@H](CO)[C@H](c3ccc(C#CC4CCCC4)cc3)[C@H]2C1	nt	-52	101*	nt	104*	95	22	103*
COc1cccc(OCC(=O)Nc2ccc(-c3nc4ccccc4o3)cc2)c1	nt	nt	nt	0	nt	nt	nt	nt
COCC#Cc1ccc2c(c1)O[C@H](CN(C)Cc1ccccc1F)[C@H](C)CN([C@H](C)CO)S2(=O)=O	1	-46	-1	-2	nt	nt	nt	nt
COc1ccc(S(=O)(=O)N(C)C[C@@H]2Oc3cc(C#CC4CCCC4)ccc3S(=O)(=O)N([C@H](C)CO)C[C@H]2C)cc1	1	-49	13	0	nt	nt	nt	nt
CCc1csc(N2[C@H](CO)[C@H](c3ccc(-c4ccc(F)cc4)cc3)[C@@H]2C#N)n1	-4	-2	98*	nt	108*	43	21	91*
O=C(C[C@H]1CC[C@H]2[C@@H](COC[C@H](O)CN2C(=O)c2ccccc2F)O1)NCc1ccc(-c2ccccc2)cc1	-2	-55	nt	nt	nt	nt	nt	nt
CCOC(=O)c1c(NC(=O)C(C)Oc2ccc3c(C)cc(=O)oc3c2)sc2c1CCCC2 (stereo unspecified)	nt	nt	nt	0	nt	nt	nt	nt
CC(C)CC#Cc1ccc2c(c1)O[C@H](CN(C)Cc1cncnc1)[C@@H](C)CN([C@@H](C)CO)S2(=O)=O	1	-31	111*	-1	101*	101*	?	98*
COc1cccc(S(=O)(=O)N(C)C[C@@H]2Oc3ncc(C#CC(C)C)cc3C(=O)N([C@H](C)CO)C[C@@H]2C)c1	-1	-19	96*	-4	84	19	15	52*
Cc1ccc(S(=O)(=O)NC(C)C(=O)Nc2c(C)cc(C)cc2C)cc1 (stereo unspecified)	nt	nt	nt	0	nt	nt	nt	nt
C[C@@H]1CN([C@@H](C)CO)C(=O)c2cc(/C=C/c3ccccc3)cnc2O[C@@H]1CN(C)Cc1ccccc1F	-3	-14	108*	0	114*	80	32	56*
O=C(c1cccc(F)c1)N1CCCCN2[C@H](CO)[C@H](c3ccc(-c4cccnc4)cc3)[C@@H]2C1	0	1	?	nt	103*	95	-4	-17
N#Cc1c(SCc2ccccc2Cl)nc2c(c1C(F)(F)F)CCc1occc1-2	nt	nt	nt	0	nt	nt	nt	nt
